Source: ChEMBL document CHEMBL1629436, “Synthesis and biological evaluation of new camptothecin derivatives obtained by modification of position 20” (Bioorg Med Chem, 2010)
Activity calls are given as the source filed them. The rule behind the calls is not given here.

Legend:
yA7 [1] = experiment: Induction apoptosis in mouse yA7 cells assessed as relative caspase activity at 10 uM/L after 2 hrs by rhodamine 110 fluorescence assay; type: functional, cell-based
Summary of the method: (§1)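 Cells were pretreated with compound (10 µmol/L) for 2 h. The cell-permeable caspase substrate (Asp)2-rhodamine 110 (10 µmol/L) was then added for 2 h more. Caspase cleavage releases fluorescent rhodamine 110, and the read-out was mean fluorescence.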

yD12 [2] = experiment: Induction apoptosis in mouse yD12 cells assessed as relative caspase activity at 10 uM/L after 2 hrs by rhodamine 110 fluorescence assay; type: functional, cell-based; summary of the method: as §1
A2C12 [3] = experiment: Induction apoptosis in mouse A2C12 cells assessed as ROS production at 10 uM/L using DCFH-DA by flow cytometry relative to control; type: functional, cell-based
Summary of the method: (§2)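 Transgenic mouse cells exposed to compound at 10 µmol/L. ROS generation was measured by flow cytometry using the probe DCFH-DA.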

Craf/Cmyc [4] = experiment: Induction apoptosis in mouse Craf/Cmyc cells assessed as ROS production at 10 uM/L using DCFH-DA by flow cytometry relative to control; type: functional, cell-based; summary of the method: as §2
A2B1 [5] = experiment: Induction apoptosis in mouse A2B1 cells assessed as ROS production at 10 uM/L using DCFH-DA by flow cytometry relative to control; type: functional, cell-based; summary of the method: as §2
B3 [6] = experiment: Cytotoxicity against mouse B3 cells after 24 to 96 hrs by MTS assay; type: functional, cell-based
Summary of the method: (§3)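 Mouse transgenic lines plated at 10^3 cells/well and left 24 h to attach. Drugs diluted in medium were added for 24 or 96 h. CellTiter 96 AQueous One (MTS) reagent was then added for 1 h at 37 °C, with absorbance read at 490 nm. Each condition was run in quintuplicate, and cytotoxicity was expressed as percent of controls.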

Nucleic Acid = experiment: Binding affinity to salmon testes DNA by linear flow dichroism analysis; type: nucleic-acid assay; conditions: Salmonidae
Summary of the method: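 Salmon testes DNA (1.9 × 10^-3 M) in ETN buffer (10 mM Tris, 10 mM NaCl, 1 mM EDTA, pH 7). Linear dichroism spectra were recorded at 25 °C over a range of [drug]/[DNA] ratios on a spectropolarimeter converted for LD.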

B3 [7] = experiment: Induction apoptosis in mouse B3 cells assessed as ROS production at 10 uM/L using DCFH-DA by flow cytometry relative to control; type: functional, cell-based; summary of the method: as §2
yD12 [8] = experiment: Induction apoptosis in mouse yD12 cells assessed as ROS production at 10 uM/L using DCFH-DA by flow cytometry relative to control; type: functional, cell-based; summary of the method: as §2
yD1 [9] = experiment: Induction apoptosis in mouse yD1 cells assessed as relative caspase activity at 10 uM/L after 2 hrs by rhodamine 110 fluorescence assay; type: functional, cell-based; summary of the method: as §1
yB8 [10] = experiment: Induction apoptosis in mouse yB8 cells assessed as ROS production at 10 uM/L using DCFH-DA by flow cytometry relative to control; type: functional, cell-based; summary of the method: as §2
yA7 [11] = experiment: Induction apoptosis in mouse yA7 cells assessed as ROS production at 10 uM/L using DCFH-DA by flow cytometry relative to control; type: functional, cell-based; summary of the method: as §2
yD1 [12] = experiment: Induction apoptosis in mouse yD1 cells assessed as ROS production at 10 uM/L using DCFH-DA by flow cytometry relative to control; type: functional, cell-based; summary of the method: as §2
Craf/Cmyc [13] = experiment: Cytotoxicity against mouse Craf/Cmyc cells after 24 to 96 hrs by MTS assay; type: functional, cell-based; summary of the method: as §3
Mus musculus [14] = species: Mus musculus; experiment: Induction apoptosis in mouse betaD10 cells assessed as relative caspase activity at 10 uM/L after 2 hrs by rhodamine 110 fluorescence assay; type: functional, cell-based; summary of the method: as §1
Mus musculus [15] = species: Mus musculus; experiment: Induction apoptosis in mouse betaD10 cells assessed as ROS production at 10 uM/L using DCFH-DA by flow cytometry relative to control; type: functional, cell-based; summary of the method: as §2
HeLa = experiment: Cytotoxicity against human HeLa cells after 72 hrs by trypan blue assay; type: functional, cell-based
Summary of the method: (§4)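 A-431, HeLa and HL-60 cells at 4×10^4 per well, incubated 24 h. HeLa and A-431 then received fresh medium. Graded compound concentrations were added for a further 72 h at 37 °C, 5% CO2. Viability was counted by Trypan blue exclusion. IC50 is the concentration giving 50% reduction in cell number versus control: ≥3 independent experiments, triplicate samples, mean ± SD.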

Mus musculus [16] = species: Mus musculus; experiment: Cytotoxicity against mouse betaD10 cells after 24 to 96 hrs by MTS assay; type: functional, cell-based; summary of the method: as §3
Mus musculus [17] = species: Mus musculus; experiment: Induction apoptosis in mouse betaD5 cells assessed as ROS production at 10 uM/L using DCFH-DA by flow cytometry relative to control; type: functional, cell-based; summary of the method: as §2
Bos taurus = species: Bos taurus; experiment: Inhibition of calf thymus topoisomerase 1-mediated relaxation of supercoiled pBR322 at 100 uM after 60 mins using ethidium bromide staining by agarose gel electrophoresis
Summary of the method: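 Supercoiled pBR322 (0.25 µg) with 2 U calf thymus topoisomerase I and test compound, 60 min at 37 °C in 20 µl reaction buffer. Stopped with SDS/bromophenol blue/glycerol plus 50 µg/mL proteinase K, 30 min at 37 °C. Run on 1% agarose at room temperature, stained with ethidium bromide 1 µg/mL in TAE, imaged under UV.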

yA3 [18] = experiment: Induction apoptosis in mouse yA3 cells assessed as relative caspase activity at 10 uM/L after 2 hrs by rhodamine 110 fluorescence assay; type: functional, cell-based; summary of the method: as §1
yB8 [19] = experiment: Cytotoxicity against mouse yB8 cells after 24 to 96 hrs by MTS assay; type: functional, cell-based; summary of the method: as §3
[20] = biological target: DNA topoisomerase 2-alpha (Homo sapiens) (UniProt P11388); experiment: Inhibition of human recombinant topoisomerase 2alpha-mediated relaxation of supercoiled pBR322 at 100 uM after 60 mins using ethidium bromide staining by agarose gel electrophoresis
Summary of the method: (§5)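 Supercoiled pBR322 (0.25 µg) with 1 U human recombinant topoisomerase IIα and test compound, 60 min at 37 °C in 20 µl reaction buffer. Stopped with SDS/bromophenol blue/glycerol plus 50 µg/mL proteinase K, 30 min at 37 °C. Separated on 1% agarose at room temperature, ethidium bromide stained (1 µg/mL, TAE), UV-visualized.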

Mus musculus [21] = species: Mus musculus; experiment: Induction apoptosis in mouse betaD5 cells assessed as relative caspase activity at 10 uM/L after 2 hrs by rhodamine 110 fluorescence assay; type: functional, cell-based; summary of the method: as §1
yA3 [22] = experiment: Induction apoptosis in mouse yA3 cells assessed as ROS production at 10 uM/L using DCFH-DA by flow cytometry relative to control; type: functional, cell-based; summary of the method: as §2
yD12 [23] = experiment: Cytotoxicity against mouse yD12 cells after 24 to 96 hrs by MTS assay; type: functional, cell-based; summary of the method: as §3
A2C12 [24] = experiment: Induction apoptosis in mouse A2C12 cells assessed as relative caspase activity at 10 uM/L after 2 hrs by rhodamine 110 fluorescence assay; type: functional, cell-based; summary of the method: as §1
A-431 = experiment: Cytotoxicity against human A431 cells after 72 hrs by trypan blue assay; type: functional, cell-based; conditions: A-431, 72 h; summary of the method: as §4
HUVEC [25] = experiment: Antiangiogenic activity in HUVEC cocultured with human PaSMC assessed as inhibition of capillary-like network formation up to 200 nM after 72 hrs; type: functional, cell-based
Summary of the method: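 Primary HUVEC (passage 5, retrovirally labelled with RFP) and pulmonary artery vSMC (passage 5) co-seeded at 5×10^4 PaSMC plus 10×10^3 HUVEC per well in EGM-2, briefly spun at 200 g, attached 3 h. Compounds were then added at final 2–200 nM, two replicates per concentration. Networks formed over 72 h at 37 °C, 5% CO2, followed by automated imaging and image analysis of tube formation.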

yB8 [26] = experiment: Induction apoptosis in mouse yB8 cells assessed as relative caspase activity at 10 uM/L after 2 hrs by rhodamine 110 fluorescence assay; type: functional, cell-based; summary of the method: as §1
yA7 [27] = experiment: Cytotoxicity against mouse yA7 cells after 24 to 96 hrs by MTS assay; type: functional, cell-based; summary of the method: as §3
[28] = biological target: DNA topoisomerase 2-alpha (Homo sapiens) (UniProt P11388); experiment: Inhibition of human recombinant topoisomerase 2alpha-mediated relaxation of supercoiled pBR322 after 60 mins using ethidium bromide staining by agarose gel electrophoresis; summary of the method: as §5
B3 [29] = experiment: Induction apoptosis in mouse B3 cells assessed as relative caspase activity at 10 uM/L after 2 hrs by rhodamine 110 fluorescence assay; type: functional, cell-based; summary of the method: as §1
HL-60 = experiment: Cytotoxicity against human HL60 cells after 72 hrs by trypan blue assay; type: functional, cell-based; conditions: HL-60, 72 h; summary of the method: as §4
A2C12 [30] = experiment: Cytotoxicity against mouse A2C12 cells after 24 to 96 hrs by MTS assay; type: functional, cell-based; summary of the method: as §3
A2B1 [31] = experiment: Cytotoxicity against mouse A2B1 cells after 24 to 96 hrs by MTS assay; type: functional, cell-based; summary of the method: as §3
Mus musculus [32] = species: Mus musculus; experiment: Cytotoxicity against mouse betaD5 cells after 24 to 96 hrs by MTS assay; type: functional, cell-based; summary of the method: as §3
A2B1 [33] = experiment: Induction apoptosis in mouse A2B1 cells assessed as relative caspase activity at 10 uM/L after 2 hrs by rhodamine 110 fluorescence assay; type: functional, cell-based; summary of the method: as §1
yA3 [34] = experiment: Cytotoxicity against mouse yA3 cells after 24 to 96 hrs by MTS assay; type: functional, cell-based; summary of the method: as §3
Craf/Cmyc [35] = experiment: Induction apoptosis in mouse Craf/Cmyc cells assessed as relative caspase activity at 10 uM/L after 2 hrs by rhodamine 110 fluorescence assay; type: functional; summary of the method: as §1
HUVEC [36] = experiment: Antiangiogenic activity in HUVEC cocultured with human PaSMC assessed as inhibition of capillary-like network formation at 25 nM after 72 hrs; type: functional, cell-based
Summary of the method: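 RFP-expressing HUVEC (early passage, passage 5) co-seeded with pulmonary artery vSMC (5×10^4 PaSMC plus 10×10^3 HUVEC per well) in EGM-2, briefly spun at 200 g and allowed to attach for 3 h. Compounds were added at final 2–200 nM, two replicates per concentration, at 37 °C, 5% CO₂. Network was imaged at 72 h with automated imaging, and tube length was quantified by image analysis.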

[37] = biological target: DNA topoisomerase 2-alpha (Homo sapiens) (UniProt P11388); experiment: Inhibition of human recombinant topoisomerase 2alpha-mediated relaxation of supercoiled pBR322 at up to 100 uM after 60 mins using ethidium bromide staining by agarose gel electrophoresis; summary of the method: as §5

Sequence of DNA topoisomerase 2-alpha (Homo sapiens) (P11388 whole entry): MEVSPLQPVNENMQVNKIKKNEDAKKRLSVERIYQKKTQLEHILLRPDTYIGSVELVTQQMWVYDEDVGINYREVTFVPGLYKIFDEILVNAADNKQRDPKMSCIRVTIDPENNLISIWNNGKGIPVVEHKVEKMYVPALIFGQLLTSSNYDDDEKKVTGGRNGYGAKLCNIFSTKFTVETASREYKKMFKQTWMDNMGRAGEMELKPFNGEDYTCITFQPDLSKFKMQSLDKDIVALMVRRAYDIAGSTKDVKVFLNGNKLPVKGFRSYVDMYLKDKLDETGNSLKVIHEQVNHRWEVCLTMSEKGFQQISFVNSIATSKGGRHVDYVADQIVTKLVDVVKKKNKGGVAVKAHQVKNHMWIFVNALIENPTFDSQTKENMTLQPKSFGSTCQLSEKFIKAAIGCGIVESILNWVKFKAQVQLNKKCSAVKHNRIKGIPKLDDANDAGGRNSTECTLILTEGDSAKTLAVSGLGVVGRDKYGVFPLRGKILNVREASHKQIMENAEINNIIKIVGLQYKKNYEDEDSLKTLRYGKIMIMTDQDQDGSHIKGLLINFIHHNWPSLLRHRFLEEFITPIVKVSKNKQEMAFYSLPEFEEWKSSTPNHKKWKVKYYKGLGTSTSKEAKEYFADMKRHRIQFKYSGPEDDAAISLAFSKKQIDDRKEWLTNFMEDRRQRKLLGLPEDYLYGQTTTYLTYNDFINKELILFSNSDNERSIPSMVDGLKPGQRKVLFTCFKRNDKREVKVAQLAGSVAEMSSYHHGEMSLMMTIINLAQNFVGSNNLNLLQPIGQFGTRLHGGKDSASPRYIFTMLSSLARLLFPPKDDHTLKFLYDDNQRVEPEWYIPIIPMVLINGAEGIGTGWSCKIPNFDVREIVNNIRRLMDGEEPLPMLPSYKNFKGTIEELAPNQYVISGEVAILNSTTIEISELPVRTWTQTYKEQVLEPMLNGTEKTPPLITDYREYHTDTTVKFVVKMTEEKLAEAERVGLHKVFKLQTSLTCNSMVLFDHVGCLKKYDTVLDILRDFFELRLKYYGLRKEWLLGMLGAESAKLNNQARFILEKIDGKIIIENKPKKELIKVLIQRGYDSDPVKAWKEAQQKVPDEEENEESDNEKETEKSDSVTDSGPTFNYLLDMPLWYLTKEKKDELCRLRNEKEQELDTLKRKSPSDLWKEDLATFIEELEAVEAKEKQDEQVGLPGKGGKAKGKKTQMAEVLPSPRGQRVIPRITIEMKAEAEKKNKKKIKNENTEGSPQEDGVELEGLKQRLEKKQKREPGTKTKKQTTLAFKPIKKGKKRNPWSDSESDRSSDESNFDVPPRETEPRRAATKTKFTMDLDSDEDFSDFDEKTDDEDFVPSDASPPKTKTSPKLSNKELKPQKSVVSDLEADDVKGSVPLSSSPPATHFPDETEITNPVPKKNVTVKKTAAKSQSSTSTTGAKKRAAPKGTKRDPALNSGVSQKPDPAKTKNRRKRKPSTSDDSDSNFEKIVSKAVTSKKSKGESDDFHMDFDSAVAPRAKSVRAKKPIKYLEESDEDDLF

CC[C@@]1(OC(=O)NCCN2C(=O)CCSSCCC2=O)C(=O)OCc2c1cc1n(c2=O)Cc2cc3ccccc3nc2-1
Activity (yA7 [1]): inactive | Activity (yD12 [2]): inactive | Activity (A2C12 [3]): inactive | Activity (Craf/Cmyc [4]): inactive | Activity (A2B1 [5]): inactive | Activity (B3 [6]): Active | Activity (Nucleic Acid): inactive | Activity (B3 [7]): inactive | Activity (yD12 [8]): inactive | Activity (yD1 [9]): inactive | Activity (yB8 [10]): inactive | Activity (yA7 [11]): inactive | Activity (yD1 [12]): inactive | Activity (Craf/Cmyc [13]): Active | Activity (Mus musculus [14]): inactive | Activity (Mus musculus [15]): inactive | IC50 (HeLa): 12000 nM | Activity (Mus musculus [16]): Active | Activity (Mus musculus [17]): inactive | Activity (Bos taurus): inactive | Activity (yA3 [18]): inactive | Activity (yB8 [19]): Active | Activity [20]: Active | Activity (Mus musculus [21]): inactive | Activity (yA3 [22]): inactive | Activity (yD12 [23]): Active | Activity (A2C12 [24]): inactive | IC50 (A-431): 2970 nM | Activity (HUVEC [25]): inactive | Activity (yB8 [26]): inactive | Activity (yA7 [27]): Active | Activity [28]: Dose-dependent effect | Activity (B3 [29]): inactive | IC50 (HL-60): 8100 nM | Activity (A2C12 [30]): Active | Activity (A2B1 [31]): Active | Activity (Mus musculus [32]): Active | Activity (A2B1 [33]): inactive | Activity (yA3 [34]): Active | Activity (Craf/Cmyc [35]): inactive

CC[C@@]1(O)C(=O)OCc2c1cc1n(c2=O)Cc2cc3ccccc3nc2-1 [CAMPTOTHECIN]
IC50 (HeLa): 8.9 nM | IC50 (A-431): 11 nM | inhibition (HUVEC [36]): Active | IC50 (HL-60): 17 nM

CC[C@@]1(OC(=O)NCCN2C(=O)CSSCC2=O)C(=O)OCc2c1cc1n(c2=O)Cc2cc3ccccc3nc2-1
Activity (Nucleic Acid): inactive | Activity [37]: inactive

CC[C@@]1(OC(=O)NCCN2C(=O)CCCSSCCCC2=O)C(=O)OCc2c1cc1n(c2=O)Cc2cc3ccccc3nc2-1
Activity (B3 [6]): Active | Activity (Nucleic Acid): inactive | Activity (Craf/Cmyc [13]): Active | IC50 (HeLa): 570 nM | Activity (Mus musculus [16]): Active | Activity (Bos taurus): inactive | Activity (yB8 [19]): Active | Activity (yD12 [23]): Active | IC50 (A-431): 1210 nM | Activity (HUVEC [25]): inactive | Activity (yA7 [27]): Active | Activity [37]: inactive | IC50 (HL-60): 1550 nM | Activity (A2C12 [30]): Active | Activity (A2B1 [31]): Active | Activity (Mus musculus [32]): Active | Activity (yA3 [34]): Active
